{"source": "ChEMBL document CHEMBL4689842", "about": "“EUbOPEN Chemogenomics Library wave 1” (2021)", "test_system": "HEK-293T", "experiment": "Multiplex assay against HEK293T;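 as to Population Tubulin-Different-Phenotype (%): share of the cells with healthy nuclei that show this phenotype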", "assay_type": "toxicity, cell-based", "conditions": "human", "how_it_was_run": "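Cells were classed with CellPathfinder machine-learning gating, first as Hoechst high-intensity objects or normal cells, then (normal cells) as healthy, pyknosed or fragmented nuclei, and finally (pyknosed cells) as mitotic or apoptotic. Staining of live cells at seeding used Hoechst33342, BioTracker Green Microtubule Cytoskeleton Dye, MitoTracker Red and Annexin V Alexa Fluor 680, with imaging on a CQ1 microscope at 37°C and 5% CO2 after compound addition. Tubulin, mitochondrial-mass and membrane-permeability phenotypes are per cents of healthy-nucleus cells.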", "key": {"[1]": {"conditions": "12 h, 1 µM, compound concentration 1 uM, replicate 1"}, "[2]": {"conditions": "12 h, 1 µM, compound concentration 1 uM, replicate 2"}, "[3]": {"conditions": "12 h, 10 µM, compound concentration 10 uM, replicate 1"}, "[4]": {"conditions": "12 h, 10 µM, compound concentration 10 uM, replicate 2"}, "[5]": {"conditions": "24 h, 1 µM, compound concentration 1 uM, replicate 1"}, "[6]": {"conditions": "24 h, 1 µM, compound concentration 1 uM, replicate 2"}, "[7]": {"conditions": "24 h, 10 µM, compound concentration 10 uM, replicate 1"}, "[8]": {"conditions": "24 h, 10 µM, compound concentration 10 uM, replicate 2"}}, "data": [{"smiles": "CNC(=O)Nc1ccc2c(c1)[C@@]1(CC2)OC(=O)N(CC(=O)N(Cc2ccc(F)cc2)[C@@H](C)C(F)(F)F)C1=O", "note": "[A-486]", "values": [{"measurement": "Population Apoptotic (%)", "setting": "[1]", "value": 25, "unit": "%"}, {"measurement": "Population Fragmented Nuclei (%)", "setting": "[1]", "value": 17, "unit": "%"}, {"measurement": "Population Healthy Nuclei (%)", "setting": "[1]", "value": 47, "unit": "%"}, {"measurement": "Population Hoechst High Intensity Objects (%)", "setting": "[1]", "value": 15, "unit": "%"}, {"measurement": "Population Membrane Permeable-Phenotype (%)", "setting": "[1]", "value": 17, "unit": "%"}, {"measurement": "Population Mitochondria Different-Phenotype (%)", "setting": "[1]", "value": 15, "unit": "%"}, {"measurement": "Population Mitotic Cells (%)", "setting": "[1]", "value": 74, "unit": "%"}, {"measurement": "Population Normal (%)", "setting": "[1]", "value": 84, "unit": "%"}, {"measurement": "Population Pyknosed Nuclei (%)", "setting": "[1]", "value": 35, "unit": "%"}, {"measurement": "Population Tubulin-Different-Phenotype (%)", "setting": "[1]", "value": 48, "unit": "%"}, {"measurement": "Total Cell Count", "setting": "[1]", "value": 632}, {"measurement": "Population Apoptotic (%)", "setting": "[2]", "value": 12, "unit": "%"}, {"measurement": "Population Fragmented Nuclei (%)", "setting": "[2]", "value": 4, "unit": "%"}, {"measurement": "Population Healthy Nuclei (%)", "setting": "[2]", "value": 82, "unit": "%"}, {"measurement": "Population Hoechst High Intensity Objects (%)", "setting": "[2]", "value": 2, "unit": "%"}, {"measurement": "Population Membrane Permeable-Phenotype (%)", "setting": "[2]", "value": 29, "unit": "%"}, {"measurement": "Population Mitochondria Different-Phenotype (%)", "setting": "[2]", "value": 21, "unit": "%"}, {"measurement": "Population Mitotic Cells (%)", "setting": "[2]", "value": 87, "unit": "%"}, {"measurement": "Population Normal (%)", "setting": "[2]", "value": 97, "unit": "%"}, {"measurement": "Population Pyknosed Nuclei (%)", "setting": "[2]", "value": 13, "unit": "%"}, {"measurement": "Population Tubulin-Different-Phenotype (%)", "setting": "[2]", "value": 88, "unit": "%"}, {"measurement": "Total Cell Count", "setting": "[2]", "value": 1325}, {"measurement": "Population Apoptotic (%)", "setting": "[3]", "value": 14, "unit": "%"}, {"measurement": "Population Fragmented Nuclei (%)", "setting": "[3]", "value": 20, "unit": "%"}, {"measurement": "Population Healthy Nuclei (%)", "setting": "[3]", "value": 57, "unit": "%"}, {"measurement": "Population Hoechst High Intensity Objects (%)", "setting": "[3]", "value": 17, "unit": "%"}, {"measurement": "Population Membrane Permeable-Phenotype (%)", "setting": "[3]", "value": 7, "unit": "%"}, {"measurement": "Population Mitochondria Different-Phenotype (%)", "setting": "[3]", "value": 6, "unit": "%"}, {"measurement": "Population Mitotic Cells (%)", "setting": "[3]", "value": 85, "unit": "%"}, {"measurement": "Population Normal (%)", "setting": "[3]", "value": 82, "unit": "%"}, {"measurement": "Population Pyknosed Nuclei (%)", "setting": "[3]", "value": 22, "unit": "%"}, {"measurement": "Population Tubulin-Different-Phenotype (%)", "setting": "[3]", "value": 4, "unit": "%"}, {"measurement": "Total Cell Count", "setting": "[3]", "value": 510}, {"measurement": "Population Apoptotic (%)", "setting": "[4]", "value": 5, "unit": "%"}, {"measurement": "Population Fragmented Nuclei (%)", "setting": "[4]", "value": 9, "unit": "%"}, {"measurement": "Population Healthy Nuclei (%)", "setting": "[4]", "value": 85, "unit": "%"}, {"measurement": "Population Hoechst High Intensity Objects (%)", "setting": "[4]", "value": 1, "unit": "%"}, {"measurement": "Population Membrane Permeable-Phenotype (%)", "setting": "[4]", "value": 2, "unit": "%"}, {"measurement": "Population Mitochondria Different-Phenotype (%)", "setting": "[4]", "value": 8, "unit": "%"}, {"measurement": "Population Mitotic Cells (%)", "setting": "[4]", "value": 95, "unit": "%"}, {"measurement": "Population Normal (%)", "setting": "[4]", "value": 98, "unit": "%"}, {"measurement": "Population Pyknosed Nuclei (%)", "setting": "[4]", "value": 4, "unit": "%"}, {"measurement": "Population Tubulin-Different-Phenotype (%)", "setting": "[4]", "value": 13, "unit": "%"}, {"measurement": "Total Cell Count", "setting": "[4]", "value": 1787}, {"measurement": "Population Apoptotic (%)", "setting": "[5]", "value": 24, "unit": "%"}, {"measurement": "Population Fragmented Nuclei (%)", "setting": "[5]", "value": 12, "unit": "%"}, {"measurement": "Population Healthy Nuclei (%)", "setting": "[5]", "value": 73, "unit": "%"}, {"measurement": "Population Hoechst High Intensity Objects (%)", "setting": "[5]", "value": 10, "unit": "%"}, {"measurement": "Population Membrane Permeable-Phenotype (%)", "setting": "[5]", "value": 25, "unit": "%"}, {"measurement": "Population Mitochondria Different-Phenotype (%)", "setting": "[5]", "value": 11, "unit": "%"}, {"measurement": "Population Mitotic Cells (%)", "setting": "[5]", "value": 75, "unit": "%"}, {"measurement": "Population Normal (%)", "setting": "[5]", "value": 89, "unit": "%"}, {"measurement": "Population Pyknosed Nuclei (%)", "setting": "[5]", "value": 14, "unit": "%"}, {"measurement": "Population Tubulin-Different-Phenotype (%)", "setting": "[5]", "value": 67, "unit": "%"}, {"measurement": "Total Cell Count", "setting": "[5]", "value": 669}, {"measurement": "Population Apoptotic (%)", "setting": "[6]", "value": 6, "unit": "%"}, {"measurement": "Population Fragmented Nuclei (%)", "setting": "[6]", "value": 14, "unit": "%"}, {"measurement": "Population Healthy Nuclei (%)", "setting": "[6]", "value": 79, "unit": "%"}, {"measurement": "Population Hoechst High Intensity Objects (%)", "setting": "[6]", "value": 3, "unit": "%"}, {"measurement": "Population Membrane Permeable-Phenotype (%)", "setting": "[6]", "value": 36, "unit": "%"}, {"measurement": "Population Mitochondria Different-Phenotype (%)", "setting": "[6]", "value": 10, "unit": "%"}, {"measurement": "Population Mitotic Cells (%)", "setting": "[6]", "value": 93, "unit": "%"}, {"measurement": "Population Normal (%)", "setting": "[6]", "value": 96, "unit": "%"}, {"measurement": "Population Pyknosed Nuclei (%)", "setting": "[6]", "value": 5, "unit": "%"}, {"measurement": "Population Tubulin-Different-Phenotype (%)", "setting": "[6]", "value": 89, "unit": "%"}, {"measurement": "Total Cell Count", "setting": "[6]", "value": 1891}, {"measurement": "Population Apoptotic (%)", "setting": "[7]", "value": 33, "unit": "%"}, {"measurement": "Population Fragmented Nuclei (%)", "setting": "[7]", "value": 15, "unit": "%"}, {"measurement": "Population Healthy Nuclei (%)", "setting": "[7]", "value": 75, "unit": "%"}, {"measurement": "Population Hoechst High Intensity Objects (%)", "setting": "[7]", "value": 9, "unit": "%"}, {"measurement": "Population Membrane Permeable-Phenotype (%)", "setting": "[7]", "value": 8, "unit": "%"}, {"measurement": "Population Mitochondria Different-Phenotype (%)", "setting": "[7]", "value": 4, "unit": "%"}, {"measurement": "Population Mitotic Cells (%)", "setting": "[7]", "value": 66, "unit": "%"}, {"measurement": "Population Normal (%)", "setting": "[7]", "value": 90, "unit": "%"}, {"measurement": "Population Pyknosed Nuclei (%)", "setting": "[7]", "value": 9, "unit": "%"}, {"measurement": "Population Tubulin-Different-Phenotype (%)", "setting": "[7]", "value": 10, "unit": "%"}, {"measurement": "Total Cell Count", "setting": "[7]", "value": 551}, {"measurement": "Population Apoptotic (%)", "setting": "[8]", "value": 7, "unit": "%"}, {"measurement": "Population Fragmented Nuclei (%)", "setting": "[8]", "value": 25, "unit": "%"}, {"measurement": "Population Healthy Nuclei (%)", "setting": "[8]", "value": 72, "unit": "%"}, {"measurement": "Population Hoechst High Intensity Objects (%)", "setting": "[8]", "value": 2, "unit": "%"}, {"measurement": "Population Membrane Permeable-Phenotype (%)", "setting": "[8]", "value": 7, "unit": "%"}, {"measurement": "Population Mitochondria Different-Phenotype (%)", "setting": "[8]", "value": 2, "unit": "%"}, {"measurement": "Population Mitotic Cells (%)", "setting": "[8]", "value": 92, "unit": "%"}, {"measurement": "Population Normal (%)", "setting": "[8]", "value": 97, "unit": "%"}, {"measurement": "Population Pyknosed Nuclei (%)", "setting": "[8]", "value": 1, "unit": "%"}, {"measurement": "Population Tubulin-Different-Phenotype (%)", "setting": "[8]", "value": 13, "unit": "%"}, {"measurement": "Total Cell Count", "setting": "[8]", "value": 3041}]}]}
